Test results published in paper PMC6397583 (Proceedings of the National Academy of Sciences of the …, 2019).

System: E. coli MC1000
Test: Transmission electron microscopy of peptide-treated bacteria
Type: cell-based, Escherichia coli
Conditions: 6 × 10^8 cfu E. coli MC1000, 200 µg/mL peptide, 2 h
Summary of the method: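 Bacteria (6 × 10^8 cfu) were exposed to each test peptide (α-defensin or its fragments) at 200 µg/mL for 2 h. They were then fixed and cut into 30-nm sections. Cell envelope and membrane phenotypes were examined by transmission electron microscopy.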

| Substance | phenotype of peptide-treated bacteria (TEM) |
| --- | --- |
| CATRESLSGVCEISGRLY [HD-5_10–27] | only minor damage in some bacteria while the majority remained unaffected |
| LYRLCCR [HD-5_26–32] | small vesicular structures inside the bacteria |
